Experimental data as given in the M2OR odorant receptor database.

Key:
Settings in all cases: stereoisomer not certain
UniProt Q8VGX8 = molecular target: T1, UniProt Q8VGX8
T1 sequence (whole entry): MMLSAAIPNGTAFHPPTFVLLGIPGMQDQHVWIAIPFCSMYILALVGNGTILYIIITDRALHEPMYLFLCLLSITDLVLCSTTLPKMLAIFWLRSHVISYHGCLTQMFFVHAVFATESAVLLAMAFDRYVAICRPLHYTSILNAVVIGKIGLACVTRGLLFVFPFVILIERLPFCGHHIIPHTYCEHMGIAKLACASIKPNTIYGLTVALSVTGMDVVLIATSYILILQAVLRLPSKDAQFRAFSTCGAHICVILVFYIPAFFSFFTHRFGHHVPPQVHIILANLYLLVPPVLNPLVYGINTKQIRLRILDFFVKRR
Outline: (§1)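 Assay methods differ from source to source, frequently being transient luciferase assays in mammalian cell lines. For each receptor–molecule pair, the label responsive (active) applies when the original authors judged the measured signal statistically different from baseline, and non-responsive (inactive) applies otherwise.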

UniProt Q8VGY6 = molecular target: T2, UniProt Q8VGY6
T2 sequence (whole entry): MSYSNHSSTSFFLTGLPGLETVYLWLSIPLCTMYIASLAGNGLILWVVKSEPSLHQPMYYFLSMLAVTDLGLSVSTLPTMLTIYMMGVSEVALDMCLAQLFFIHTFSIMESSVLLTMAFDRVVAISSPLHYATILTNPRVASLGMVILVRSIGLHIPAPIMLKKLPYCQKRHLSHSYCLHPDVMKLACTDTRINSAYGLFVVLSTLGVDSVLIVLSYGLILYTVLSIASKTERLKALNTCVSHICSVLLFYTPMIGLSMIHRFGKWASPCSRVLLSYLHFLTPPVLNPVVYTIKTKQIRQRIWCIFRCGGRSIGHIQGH
Outline: as §1

UniProt Q8VGZ2 = molecular target: T3, UniProt Q8VGZ2
T3 sequence (whole entry): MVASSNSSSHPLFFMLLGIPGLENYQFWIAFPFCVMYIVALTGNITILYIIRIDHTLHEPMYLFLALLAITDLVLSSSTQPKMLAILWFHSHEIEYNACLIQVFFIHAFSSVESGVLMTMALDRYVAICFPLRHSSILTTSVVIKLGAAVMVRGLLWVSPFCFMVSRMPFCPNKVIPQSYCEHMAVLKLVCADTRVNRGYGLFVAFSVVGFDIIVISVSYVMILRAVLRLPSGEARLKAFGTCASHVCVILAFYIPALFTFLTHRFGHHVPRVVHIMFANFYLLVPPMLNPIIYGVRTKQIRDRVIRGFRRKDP
Outline: as §1

UniProt Q8VGZ7 = molecular target: T4, UniProt Q8VGZ7
T4 sequence (whole entry): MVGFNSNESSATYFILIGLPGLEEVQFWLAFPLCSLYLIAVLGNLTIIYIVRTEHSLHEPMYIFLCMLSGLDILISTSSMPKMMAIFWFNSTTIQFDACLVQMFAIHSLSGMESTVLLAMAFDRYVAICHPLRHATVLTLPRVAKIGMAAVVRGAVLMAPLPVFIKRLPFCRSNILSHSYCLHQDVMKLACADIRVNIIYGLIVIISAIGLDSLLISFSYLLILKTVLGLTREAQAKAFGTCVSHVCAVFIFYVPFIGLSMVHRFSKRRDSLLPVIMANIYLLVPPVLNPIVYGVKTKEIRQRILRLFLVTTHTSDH
Outline: as §1

UniProt Q8VH10 = molecular target: T5, UniProt Q8VH10
T5 sequence (whole entry): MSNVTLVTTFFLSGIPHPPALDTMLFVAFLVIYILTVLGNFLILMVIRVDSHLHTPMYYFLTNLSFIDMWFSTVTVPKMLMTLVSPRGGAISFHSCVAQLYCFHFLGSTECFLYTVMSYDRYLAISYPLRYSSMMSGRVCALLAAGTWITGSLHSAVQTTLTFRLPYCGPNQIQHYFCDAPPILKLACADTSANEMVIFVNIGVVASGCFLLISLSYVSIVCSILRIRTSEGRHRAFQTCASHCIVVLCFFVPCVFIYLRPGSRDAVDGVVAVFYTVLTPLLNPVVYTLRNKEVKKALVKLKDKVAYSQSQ
Outline: as §1

UniProt Q8VH16 = molecular target: T6, UniProt Q8VH16
T6 sequence (whole entry): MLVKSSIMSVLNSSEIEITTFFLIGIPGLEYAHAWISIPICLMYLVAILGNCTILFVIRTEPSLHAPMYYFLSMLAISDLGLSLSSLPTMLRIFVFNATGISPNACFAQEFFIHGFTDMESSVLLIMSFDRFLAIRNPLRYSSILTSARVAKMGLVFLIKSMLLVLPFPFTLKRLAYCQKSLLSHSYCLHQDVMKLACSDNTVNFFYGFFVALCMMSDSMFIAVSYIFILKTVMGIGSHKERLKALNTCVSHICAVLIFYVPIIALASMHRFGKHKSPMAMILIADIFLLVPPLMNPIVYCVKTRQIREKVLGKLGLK
Outline: as §1

UniProt Q8VH20 = molecular target: T7, UniProt Q8VH20
T7 sequence (whole entry): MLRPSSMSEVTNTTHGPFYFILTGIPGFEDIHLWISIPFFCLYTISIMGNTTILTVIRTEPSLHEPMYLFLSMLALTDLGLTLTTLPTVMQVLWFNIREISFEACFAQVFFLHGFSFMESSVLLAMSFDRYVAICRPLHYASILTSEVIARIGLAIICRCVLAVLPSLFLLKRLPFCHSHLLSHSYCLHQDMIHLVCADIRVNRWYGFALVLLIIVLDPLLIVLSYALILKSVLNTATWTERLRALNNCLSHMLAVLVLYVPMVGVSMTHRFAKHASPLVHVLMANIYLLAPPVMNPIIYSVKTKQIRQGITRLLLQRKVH
Outline: as §1

UniProt Q8VH21 = molecular target: T8, UniProt Q8VH21
T8 sequence (whole entry): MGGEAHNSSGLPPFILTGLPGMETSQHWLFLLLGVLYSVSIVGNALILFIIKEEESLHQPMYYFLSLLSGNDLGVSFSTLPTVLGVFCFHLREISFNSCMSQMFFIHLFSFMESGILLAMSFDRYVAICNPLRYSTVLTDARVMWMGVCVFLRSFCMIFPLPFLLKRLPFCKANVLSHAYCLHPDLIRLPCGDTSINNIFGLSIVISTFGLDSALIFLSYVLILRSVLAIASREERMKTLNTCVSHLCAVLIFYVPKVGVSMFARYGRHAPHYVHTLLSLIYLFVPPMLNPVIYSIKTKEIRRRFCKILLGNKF
Outline: as §1

UniProt Q924H8 = molecular target: T9, UniProt Q924H8
T9 sequence (whole entry): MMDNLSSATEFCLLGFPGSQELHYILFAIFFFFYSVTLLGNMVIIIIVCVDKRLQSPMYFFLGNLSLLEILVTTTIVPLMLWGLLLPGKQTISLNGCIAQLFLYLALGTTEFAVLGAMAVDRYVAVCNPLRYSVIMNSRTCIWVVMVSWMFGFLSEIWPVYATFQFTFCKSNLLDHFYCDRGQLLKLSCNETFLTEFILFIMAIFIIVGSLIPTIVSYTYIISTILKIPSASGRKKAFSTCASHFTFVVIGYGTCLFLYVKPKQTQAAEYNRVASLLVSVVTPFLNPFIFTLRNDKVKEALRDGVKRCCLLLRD
Outline: as §1

UniProt Q9EPN9 = molecular target: T10, UniProt Q9EPN9
T10 sequence (whole entry): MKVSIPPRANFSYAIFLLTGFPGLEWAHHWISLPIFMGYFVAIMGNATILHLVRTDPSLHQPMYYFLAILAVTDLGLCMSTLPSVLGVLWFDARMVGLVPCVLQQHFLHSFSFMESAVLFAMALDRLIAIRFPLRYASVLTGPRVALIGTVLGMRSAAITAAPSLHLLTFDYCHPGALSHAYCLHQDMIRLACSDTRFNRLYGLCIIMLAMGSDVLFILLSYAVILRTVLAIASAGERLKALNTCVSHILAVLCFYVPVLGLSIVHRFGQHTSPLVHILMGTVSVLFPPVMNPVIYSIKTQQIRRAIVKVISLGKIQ
Outline: as §1

UniProt Q9R0K2 = molecular target: UniProt Q9R0K2
Chain of UniProt Q9R0K2 (Q9R0K2 as listed by the source): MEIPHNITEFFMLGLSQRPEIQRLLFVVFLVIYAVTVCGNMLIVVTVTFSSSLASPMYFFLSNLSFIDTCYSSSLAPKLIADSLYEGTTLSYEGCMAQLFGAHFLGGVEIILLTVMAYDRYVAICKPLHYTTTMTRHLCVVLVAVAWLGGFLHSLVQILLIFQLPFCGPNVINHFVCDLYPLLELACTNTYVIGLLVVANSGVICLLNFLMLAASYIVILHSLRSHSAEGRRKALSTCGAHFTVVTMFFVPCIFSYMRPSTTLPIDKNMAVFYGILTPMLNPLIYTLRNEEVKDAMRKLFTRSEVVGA
Outline: as §1

UniProt Q9WU86 = molecular target: T11, UniProt Q9WU86
T11 sequence (whole entry): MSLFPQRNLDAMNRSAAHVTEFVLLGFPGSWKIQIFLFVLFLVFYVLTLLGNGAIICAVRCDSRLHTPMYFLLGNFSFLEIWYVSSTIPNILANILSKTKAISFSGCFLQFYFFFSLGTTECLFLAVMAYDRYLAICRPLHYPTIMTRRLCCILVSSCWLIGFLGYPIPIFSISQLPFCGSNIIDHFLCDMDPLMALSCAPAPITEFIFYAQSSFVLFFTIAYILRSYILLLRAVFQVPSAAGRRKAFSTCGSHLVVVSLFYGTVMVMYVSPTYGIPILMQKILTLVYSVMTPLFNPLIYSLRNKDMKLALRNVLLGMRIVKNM
Outline: as §1

UniProt Q8VH18 = molecular target: T12, UniProt Q8VH18
T12 sequence (whole entry): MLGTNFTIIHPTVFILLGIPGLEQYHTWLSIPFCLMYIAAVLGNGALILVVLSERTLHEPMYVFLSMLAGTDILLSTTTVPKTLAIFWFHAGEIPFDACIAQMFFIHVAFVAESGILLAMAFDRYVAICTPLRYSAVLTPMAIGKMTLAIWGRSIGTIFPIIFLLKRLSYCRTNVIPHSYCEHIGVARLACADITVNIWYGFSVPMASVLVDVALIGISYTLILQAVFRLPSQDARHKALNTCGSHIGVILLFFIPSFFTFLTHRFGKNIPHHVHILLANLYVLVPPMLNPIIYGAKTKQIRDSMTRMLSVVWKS
Outline: as §1

UniProt Q924X8 = molecular target: T13, UniProt Q924X8
T13 sequence (whole entry): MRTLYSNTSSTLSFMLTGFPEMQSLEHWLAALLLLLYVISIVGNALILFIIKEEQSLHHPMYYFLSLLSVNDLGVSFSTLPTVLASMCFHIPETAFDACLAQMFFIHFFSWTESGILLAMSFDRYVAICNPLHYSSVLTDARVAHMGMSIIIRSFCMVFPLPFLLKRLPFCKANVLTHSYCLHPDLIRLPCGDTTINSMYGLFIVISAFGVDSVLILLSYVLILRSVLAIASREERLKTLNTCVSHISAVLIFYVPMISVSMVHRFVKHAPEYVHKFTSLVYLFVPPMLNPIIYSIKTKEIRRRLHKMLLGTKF
Outline: as §1

UniProt Q9WU94 = molecular target: T14, UniProt Q9WU94
T14 sequence (whole entry): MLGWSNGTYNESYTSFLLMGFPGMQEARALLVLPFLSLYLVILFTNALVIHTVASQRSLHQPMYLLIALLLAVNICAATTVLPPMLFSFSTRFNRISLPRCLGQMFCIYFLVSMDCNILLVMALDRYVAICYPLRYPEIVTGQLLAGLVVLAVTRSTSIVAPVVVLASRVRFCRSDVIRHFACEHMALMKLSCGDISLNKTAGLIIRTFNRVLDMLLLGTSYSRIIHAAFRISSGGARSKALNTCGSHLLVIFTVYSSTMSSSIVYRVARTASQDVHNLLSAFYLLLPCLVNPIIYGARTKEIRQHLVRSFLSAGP
Outline: as §1

UniProt Q9WVD7 = molecular target: T15, UniProt Q9WVD7
T15 sequence (whole entry): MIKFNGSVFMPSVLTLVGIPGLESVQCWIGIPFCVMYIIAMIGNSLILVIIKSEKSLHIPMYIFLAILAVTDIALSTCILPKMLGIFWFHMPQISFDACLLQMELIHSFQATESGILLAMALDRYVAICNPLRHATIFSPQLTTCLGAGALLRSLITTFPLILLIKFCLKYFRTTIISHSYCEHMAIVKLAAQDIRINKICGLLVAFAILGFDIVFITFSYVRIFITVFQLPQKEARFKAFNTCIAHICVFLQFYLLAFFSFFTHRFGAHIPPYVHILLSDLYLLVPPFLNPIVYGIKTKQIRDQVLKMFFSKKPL
Outline: as §1

Row | Structure (SMILES) | odorant receptor agonist call (UniProt Q8VGX8) | odorant receptor agonist call (UniProt Q8VGY6) | odorant receptor agonist call (UniProt Q8VGZ2) | odorant receptor agonist call (UniProt Q8VGZ7) | odorant receptor agonist call (UniProt Q8VH10) | odorant receptor agonist call (UniProt Q8VH16) | odorant receptor agonist call (UniProt Q8VH20) | odorant receptor agonist call (UniProt Q8VH21) | odorant receptor agonist call (UniProt Q924H8) | odorant receptor agonist call (UniProt Q9EPN9) | odorant receptor agonist call (UniProt Q9R0K2) | odorant receptor agonist call (UniProt Q9WU86) | odorant receptor agonist call (UniProt Q8VH18) | odorant receptor agonist call (UniProt Q924X8) | odorant receptor agonist call (UniProt Q9WU94) | odorant receptor agonist call (UniProt Q9WVD7)
1 | O=C1CCOc2ccccc21 | inactive | inactive | inactive | inactive | inactive | inactive | inactive | inactive | inactive | inactive | inactive | inactive |  |  |  | 
2 | CCCCCCCCCO | inactive | inactive | inactive | inactive | inactive | inactive | inactive | inactive | inactive | inactive | inactive | inactive | active | inactive | inactive | active
3 | CCCCCCCCCS | inactive | inactive | inactive | inactive | inactive | inactive | inactive | inactive | active | inactive | inactive | inactive |  |  |  | 
4 | CC(=O)Oc1ccccc1 | inactive | inactive | inactive | inactive | active | inactive | inactive | inactive | inactive | inactive | inactive | active |  |  |  | 
5 | CCCCC(=O)CC | inactive | inactive | inactive | inactive | inactive | inactive | inactive | inactive | inactive | inactive | inactive | inactive |  |  |  | 
